Results: article PMC6422158 (Clinical cancer research : an official journal of the …, 2018)

Columns and labels:
[1] = tested on: advanced cancer; assay: Tumor response per RECIST 1.1, all patients on therapy; assay type: in vivo, human; conditions: 84 patients on therapy
Summary of the method: (§1)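 Response was assessed by RECIST 1.1 plus investigator assessment. Best response required two CR determinations (or two PR-or-better) before progression. Confirmation used the same radiologic method repeated at least 4 weeks after the initial response. ORR was CR+PR among all patients dosed at least once. Clinical benefit was CR+PR+SD among dosed patients with a measurable lesion.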

[2] = in vitro; assay type: in vitro ADME; conditions: human, plasma
[3] = Plasma pharmacokinetics of LY2940680 and LSN3185556 in patients; assay type: in vivo, human
Summary of the method: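 Oral dosing was once daily in the morning, 50–600 mg, on 28-day cycles. About 4 mL blood was drawn into EDTA tubes over a 24-h sampling schedule. Parent and metabolite in plasma were quantified by validated LC/MS. Noncompartmental analysis gave Cmax, tmax, AUC0–24, t1/2, Vd/F and CL/F. Accumulation ratio was from AUC0–24, days 1 vs 15, reported as geometric means with %CV.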

[4] = tested on: human Smo (hSmo) receptor; conditions: cited from earlier work
[5] = target: human serum albumin (Homo sapiens, UniProt P02768); assay: In vitro binding to human serum albumin; assay type: in vitro ADME
Chain of human serum albumin (P02768 25-609): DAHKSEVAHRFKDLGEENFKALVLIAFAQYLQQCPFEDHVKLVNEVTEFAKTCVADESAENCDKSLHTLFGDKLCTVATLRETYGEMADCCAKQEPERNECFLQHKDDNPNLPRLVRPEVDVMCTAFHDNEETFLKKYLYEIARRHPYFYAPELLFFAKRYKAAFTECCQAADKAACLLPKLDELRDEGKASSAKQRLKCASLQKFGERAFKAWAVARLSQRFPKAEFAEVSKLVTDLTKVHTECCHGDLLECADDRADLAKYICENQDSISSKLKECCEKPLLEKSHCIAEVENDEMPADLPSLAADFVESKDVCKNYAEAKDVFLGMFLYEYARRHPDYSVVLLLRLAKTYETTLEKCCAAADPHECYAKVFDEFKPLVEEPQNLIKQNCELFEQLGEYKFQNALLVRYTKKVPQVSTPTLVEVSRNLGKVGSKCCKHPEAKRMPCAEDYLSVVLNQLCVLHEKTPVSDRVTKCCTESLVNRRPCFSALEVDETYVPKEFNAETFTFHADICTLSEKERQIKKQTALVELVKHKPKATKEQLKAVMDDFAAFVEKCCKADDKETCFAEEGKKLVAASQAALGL

[6] = tested on: Gli1 mRNA; assay: Gli1 mRNA expression in skin biopsies; assay type: in vivo, human; conditions: overall, all doses 50-600 mg QD; interquartile range 80.9%−95.7%
Summary of the method: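 Normal skin biopsies taken predose, cycle 1 day 15 and cycle 2 day 1 from patients on oral QD dosing (28-day cycles). Post-dose samples were taken 2 h after dosing in escalation, and 24 h after the cycle 2 day 1 dose in confirmation/expansion. GLI1 was measured by RT-PCR, normalised to RPLP0, and % inhibition was derived by 2−ΔΔCT and summarised by dose level.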

[7] = tested on: locally advanced/metastatic basal cell carcinoma; assay: Tumor response per RECIST 1.1, BCC patients; assay type: in vivo, human
Summary of the method: as §1

[8] = tested on: patients with advanced cancer; assay: Phase I safety and tolerability; assay type: in vivo
[9] = target: CYP3A4 (Homo sapiens, UniProt P08684); assay: In vitro metabolism by CYP3A4; assay type: in vitro ADME; conditions: in vitro data
Chain of CYP3A4 (P08684 whole entry): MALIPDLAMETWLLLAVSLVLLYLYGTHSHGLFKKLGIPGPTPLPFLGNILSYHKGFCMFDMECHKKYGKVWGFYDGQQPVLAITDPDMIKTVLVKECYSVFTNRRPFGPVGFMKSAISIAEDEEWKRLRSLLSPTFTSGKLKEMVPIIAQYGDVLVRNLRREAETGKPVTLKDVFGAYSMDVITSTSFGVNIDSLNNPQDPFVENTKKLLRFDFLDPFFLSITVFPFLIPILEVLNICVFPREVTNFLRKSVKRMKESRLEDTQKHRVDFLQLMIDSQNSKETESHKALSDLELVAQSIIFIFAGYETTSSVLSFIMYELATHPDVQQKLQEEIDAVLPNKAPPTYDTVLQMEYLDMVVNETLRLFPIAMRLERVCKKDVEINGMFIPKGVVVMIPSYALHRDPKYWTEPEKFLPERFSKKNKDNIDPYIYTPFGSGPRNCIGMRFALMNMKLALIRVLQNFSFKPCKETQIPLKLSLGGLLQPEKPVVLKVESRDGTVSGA

[10] = at doses above 400 mg; first human dose trial; ref 19−22; cited from earlier work
[11] = tested on: advanced BCC; conditions: human, in vivo; cited from earlier work
[12] = cited from earlier work
[13] = BCC, prior Hh therapy including vismodegib and sonidegib

CN(C(=O)c1ccc(F)cc1C(F)(F)F)C1CCN(c2nnc(-c3ccnn3C)c3ccccc23)CC1 [LY2940680, taladegib]
Best response of SD [1]: 26 (30.9%) patients (%)
Best response of progressive disease [1]: 24 (28.6%) patients (%)
Confirmed CR [1]: 5 (5.9%) patients (%)
Confirmed PR [1]: 16 (19.0%) patients (%)
Patients with a response [1]: 22 (26.2%) patients (%)
Unconfirmed PR [1]: 1 (1.2%) patients (%)
fraction unbound [2]: 0.056
Accumulation ratio based on AUC0–24 ([3]; LY2940680, between days 1 and 15, QD, range 0.7−4.8, 39% CV): approximately 2
Steady state attained ([3]; QD dosing): cycle 2, day 1
Dose proportionality of Cmax and AUC0–24 ([3]; after multiple doses): did not suggest any large deviation from dose proportionality
Time to reach Cmax ([3]; after single- and multiple-dose oral administrations): approximately 3 hours
PK variability on exposure ([3]; human, in vivo): approximately 70%
Vd/F ([3]; human, plasma, po): 235 L
CL/F (geometric mean) ([3]; oral, 70% CV): 8.2 L/h
Binding to hSmo receptor [4]: competitively inhibits binding of an hSmo agonist
Concentration dependence of binding to human serum albumin ([5]; 1 to 10 μmol/L): no apparent concentration-dependent binding
Predominant plasma-binding protein ([5]; tested with human serum albumin and human α−1-acid glycoprotein): Human serum albumin
Gli1 inhibition in normal skin (median) [6]: 92.3%
Best overall response of CR or PR ([7]; 16 BCC patients requiring dose reductions): 9 (56.3%) patients (%)
Best overall response of CR or PR ([7]; 47 BCC patients): 22 (46.8%) patients (%)
Best response of progressive disease ([7]; 47 BCC patients): 1 patient
Best response of SD ([7]; 47 BCC patients (twenty-one patients)): 44.7%
Best response of non-CR nonprogressive disease ([7]; 47 BCC patients, based on nontarget lesions): 1 patient
Responses in Hh treatment-naïve patients ([7]; BCC): 68.8%
Responses in Hh treatment-naïve patients (responders/patients) ([7]; BCC): 11/16
Estimated median PFS ([7]; BCC expansion phase (n = 40), 400 mg QD, 95% CI 7.62−17.54): 12.0 months
Estimated response rate ([7]; BCC patients (n = 47), 95% CI 32.1%−61.9%): 46.8%
Disease control rate ([7]; BCC patients, 95% CI 82.5%−98.7%): 93.6%
Responses in patients previously treated with Hh therapy [7, 13]: 35.5%
Responses in patients previously treated with Hh therapy (responders/patients) [7, 13]: 11/31
Duration of sustained response, single patient ([7]; Hh-inhibitor treatment–naïve locally advanced BCC, 50 mg QD, PR): 8.3 months
Confirmed CR ([7]; number of the 16 BCC patients requiring dose reductions): 3
Confirmed CR ([7]; number of the 47 BCC patients): 5
Confirmed PR ([7]; number of the 47 BCC patients): 16
Unconfirmed PR ([7]; number of the 47 BCC patients): 1
AE resulting in dose reductions: decreased appetite ([8]; human, in vivo): 3
AE resulting in dose reductions: dysgeusia ([8]; human, in vivo): 3
AE resulting in dose reductions: fatigue ([8]; human, in vivo): 8
AE resulting in dose reductions: muscle spasms ([8]; human, in vivo): 8
AE resulting in dose reductions: nausea ([8]; human, in vivo): 3
AE resulting in dose reductions: weight decreased ([8]; human, in vivo): 3
Patients who discontinued treatment because of AE ([8]; human, in vivo): 10
Patients with SAEs ([8]; human, in vivo): 22 patients
Patients with at least 1 dose reduction ([8]; human, in vivo): 16 patients
Patients with DLTs ([8]; human, in vivo, 1 cycle): 4 patients
DLT observed ([8]; human, in vivo, 22 day): grade 3 hyponatremia
Maximum tolerable dose (MTD) ([8]; oral QD, 3+3 dose escalation 50 to 600 mg): 400 mg
Fraction metabolized by CYP3A4 [9]: 100%

Cc1c(C(=O)Nc2ccc(N3C[C@@H](C)O[C@@H](C)C3)nc2)cccc1-c1ccc(OC(F)(F)F)cc1 [sonidegib]
PK linearity [10]: nonlinear PK
Efficacy in advanced BCC patients previously treated with vismodegib [11]: not efficacious
Bound to plasma protein [12]: over 99%
